Molecules are shown by their SMILES. In brackets after ≈: the same amount, converted by molar mass. Positions of bridges follow the written chain, without caps; N, C: chain ends. Non-standard residues stand in square brackets, D forms with d. Residues, ends and D or L forms follow the SMILES beside them. *: point of attachment. Tetradecanoyl(3R-OH) = CCCCCCCCCCC[C@@H](O)CC(=O)*; Asp(3S-OH) = N[C@H](C(=O)O)[C@H](O)C(=O)O; Thr(4-Cl) = N[C@H](C(=O)O)[C@H](O)CCl; aThr = C[C@H](O)[C@H](N)C(=O)O; dDab = NCC[C@@H](N)C(=O)O; NHCH2CH2NMe2 = CN(C)CCN*; Dab = NCC[C@H](N)C(=O)O; Dhb = C/C=C(\N)C(=O)O; NHcPr = C1CC1N* Bounds are passed on as bounds.

The values below come from ChEMBL document CHEMBL1134010, “Syntheses and antifungal activities of novel 3-amido bearing pseudomycin analogues” (Bioorg Med Chem Lett, 2001).

In one data set the test system is Aspergillus fumigatus. Put plainly: In vitro minimum inhibitory concentration (MIC) against Aspergillus fumigatus. It counts as functional. The method in brief: (§1)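 Tested against Candida albicans, Cryptococcus neoformans and Aspergillus fumigatus, with PSB as positive control. MIC is taken as the lowest drug concentration giving 90–100% inhibition of visible growth relative to drug-free controls.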

In data set [1] the test system is Candida albicans. Put plainly: In vitro minimum inhibitory concentration (MIC) against Candida albicans. In kind it is functional. The method in brief: as §1
For another data set, the system named is Cryptococcus neoformans. Put plainly: In vitro minimum inhibitory concentration (MIC) against Cryptococcus neoformans. In kind it is functional. The method in brief: as §1
For data set [2], the system named is Mus musculus. Put plainly: Compound was dosed four times to outbred, male ICR mice and signs of irritation (erythema, swelling, discoloration, necrosis and tail loss) were observed in tail irritation test; Yes. As to conditions: in vivo; call rule not given here. In kind it is ADME, organism-based.
The test system of data set [3] is Candida albicans. Put plainly: In vivo efficacy against murine Candidiasis dosed four times by intraperitoneal administration post-infection using Reed and Muench method. It counts as functional. As to conditions: ip. The method in brief: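 Systemic candidiasis in mice, with PSB and amphotericin B as positive controls. Analogues were given at 20, 10 and 5 mg/kg, four doses at 0, 4, 24 and 48 post-infection. ED50 is the dose giving 50% survival relative to untreated infected animals, calculated by the Reed and Muench method.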

Data set [4] relates to Mus musculus. Put plainly: In vivo efficacy against murine systemic Cryptococosis by intraperitoneal administration. As to conditions: ip. In kind it is functional. The method in brief:
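Murine systemic cryptococcosis, ip dosing BID ×4 at 5.0, 1.25, 0.312 and 0.078 mg/kg. ED50 is the dose giving 50% survival relative to untreated infected animals.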

Data set [5] concerns Mus musculus. Put plainly: Survival extension of the mice against Aspergillosis infection at a dose of 1 mg/kg. It counts as functional. The method in brief:
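Murine systemic aspergillosis model, ip. The analogue was given BID at 50, 10 and 1 mg/kg, and survival extension of infected animals was recorded.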

Data set [6] deals with Mus musculus. Put plainly: Toxicity at a dose of 75 mg/kg in mice; Death. As to conditions: in vivo.
The test system of data set [7] is Mus musculus. Put plainly: Toxicity at a dose of 100 mg/kg in mice; Death. As to conditions: in vivo.
Data set [8] has as its system Mus musculus. Put plainly: Toxicity at a dose of 125 mg/kg in mice; Death. As to conditions: in vivo.
In the next data set the test system is Rattus norvegicus. Put plainly: Toxicity at a dose of 50 mg/kg in rats; Death. More on the design: dose 50 mg/kg. As to conditions: in vivo. It counts as organism-based.
Data set [9] relates to Mus musculus. Put plainly: Survival extension of the mice against Aspergillosis infection at a dose of 20 mg/kg. In kind it is functional.
For data set [10], the system named is Mus musculus. Put plainly: In vivo efficacy against murine Candidiasis dosed four times by intraperitoneal administration post-infection using Reed and Muench method; Toxic. In kind it is functional, organism-based.

For the compound `C/C=C1\NC(=O)[C@H]([C@H](C)O)NC(=O)[C@H](CCN)NC(=O)[C@H](CCCCN)NC(=O)[C@H](CC(=O)NCCN)NC(=O)[C@@H](CCN)NC(=O)[C@@H](NC(=O)C[C@H](O)CCCCCCCCCCC)COC(=O)[C@H]([C@H](O)CCl)NC(=O)[C@H]([C@H](O)C(=O)O)NC1=O`, the MIC in the data set on Aspergillus fumigatus was 5 µg/mL (≈ 4 µM); with Candida albicans [1], 10 µg/mL (≈ 8 µM); against Cryptococcus neoformans it was < 0.01 µg/mL. In the data set with Mus musculus [2], the Tail vein toxicity result is “Active”. Also, the ED50 in the data set with Candida albicans [3] is < 5 mg/kg.

As to `C/C=C1\NC(=O)[C@H]([C@H](C)O)NC(=O)[C@H](CCN)NC(=O)[C@H](CCCCN)NC(=O)[C@H](CC(=O)NCCN(C)C)NC(=O)[C@@H](CCN)NC(=O)[C@@H](NC(=O)C[C@H](O)CCCCCCCCCCC)COC(=O)[C@H]([C@H](O)CCl)NC(=O)[C@H]([C@H](O)C(=O)O)NC1=O` ({Tetradecanoyl(3R-OH)}-S[dDab]D(NHCH2CH2NMe2)K[Dab][aThr][Dhb][Asp(3S-OH)][Thr(4-Cl)]; ester 1-C), the MIC with Aspergillus fumigatus was 5 µg/mL (≈ 3.91 µM); against Candida albicans [1], 0.156 µg/mL (≈ 0.122 µM); in the data set with Cryptococcus neoformans, < 0.01 µg/mL. The ED50 was 2.5 mg/kg in the data set on Mus musculus [4] and < 5 mg/kg in the data set with Candida albicans [3]. For the same compound, the Survival extension in the data set with Mus musculus [5] worked out at 23%. Also, the Toxicity entry in the data set with Mus musculus [6], with Mus musculus [7] and with Mus musculus [8] was “Death” each time.

Regarding `C/C=C1\NC(=O)[C@H]([C@H](C)O)NC(=O)[C@H](CCN)NC(=O)[C@H](CCCCN)NC(=O)[C@H](CC(=O)O)NC(=O)[C@@H](CCN)NC(=O)[C@@H](NC(=O)C[C@H](O)CCCCCCCCCCC)COC(=O)[C@H]([C@H](O)CCl)NC(=O)[C@H]([C@H](O)C(=O)O)NC1=O` [PSEUDOMYCIN B] ({Tetradecanoyl(3R-OH)}-S[dDab]DK[Dab][aThr][Dhb][Asp(3S-OH)][Thr(4-Cl)]; ester 1-C), the figures for the MIC against Aspergillus fumigatus, with Candida albicans [1] and against Cryptococcus neoformans were > 20 µg/mL, 0.625 µg/mL (≈ 0.517 µM) and 0.01 µg/mL (≈ 0.00828 µM), respectively. Further, the Toxicity result with Rattus norvegicus, in the data set on Mus musculus [6], in the data set with Mus musculus [7] and in the data set on Mus musculus [8] was “Death” throughout. The compound also displayed an ED50 in the data set with Mus musculus [4] of 1.8 mg/kg. This compound also showed a Survival extension in the data set with Mus musculus [9] of 46%.

With `C/C=C1\NC(=O)[C@H]([C@H](C)O)NC(=O)[C@H](CCN)NC(=O)[C@H](CCCCN)NC(=O)[C@H](CC(=O)NC2CC2)NC(=O)[C@@H](CCN)NC(=O)[C@@H](NC(=O)C[C@H](O)CCCCCCCCCCC)COC(=O)[C@H]([C@H](O)CCl)NC(=O)[C@H]([C@H](O)C(=O)O)NC1=O` ({Tetradecanoyl(3R-OH)}-S[dDab]D(NHcPr)K[Dab][aThr][Dhb][Asp(3S-OH)][Thr(4-Cl)]; ester 1-C), the MIC with Aspergillus fumigatus is 20 µg/mL (≈ 16 µM); against Candida albicans [1] it was 0.156 µg/mL (≈ 0.125 µM); in the data set on Cryptococcus neoformans it was < 0.01 µg/mL. The figures for the ED50 in the data set with Mus musculus [4] and in the data set on Candida albicans [3] were 2.9 mg/kg and < 5 mg/kg, respectively. Moreover, the Survival extension with Mus musculus [5] was determined as 29%. Moreover, the Toxicity entry in the data set on Mus musculus [7] and with Mus musculus [8] was “Death” in each case.

Regarding `C/C=C1\NC(=O)[C@H]([C@@H](C)O)NC(=O)[C@H](CCN)NC(=O)[C@H](CCCCN)NC(=O)[C@H](CC(=O)N[C@@H](CCCCN)C(=O)OC)NC(=O)[C@@H](CCN)NC(=O)[C@@H](NC(=O)C[C@H](O)CCCCCCCCCCC)COC(=O)[C@H]([C@H](O)CCl)NC(=O)[C@H]([C@H](O)C(=O)O)NC1=O`, the MIC is > 20 µg/mL in the data set with Aspergillus fumigatus, 1.25 µg/mL (≈ 0.926 µM) against Candida albicans [1] and < 0.01 µg/mL against Cryptococcus neoformans. In addition, the ED50 with Candida albicans [3] was < 5 mg/kg. Further, the Toxicity result in the data set on Mus musculus [7] and in the data set on Mus musculus [8] was “Death” throughout.

Regarding `C/C=C1\NC(=O)[C@H]([C@H](C)O)NC(=O)[C@H](CCN)NC(=O)[C@H](CCCCN)NC(=O)[C@H](CC(=O)NCCCCCCC)NC(=O)[C@@H](CCN)NC(=O)[C@@H](NC(=O)C[C@H](O)CCCCCCCCCCC)COC(=O)[C@H]([C@H](O)CCl)NC(=O)[C@H]([C@H](O)C(=O)O)NC1=O`, the MIC was > 20 µg/mL in the data set with Aspergillus fumigatus, 20 µg/mL (≈ 15.3 µM) against Candida albicans [1] and 0.312 µg/mL (≈ 0.239 µM) in the data set with Cryptococcus neoformans. In addition, the ED50 result in the data set with Mus musculus [10] was “Toxic”.

`C/C=C1\NC(=O)[C@H]([C@H](C)O)NC(=O)[C@H](CCN)NC(=O)[C@H](CCCCN)NC(=O)[C@H](CC(=O)NCCC)NC(=O)[C@@H](CCN)NC(=O)[C@@H](NC(=O)C[C@H](O)CCCCCCCCCCC)COC(=O)[C@H]([C@H](O)CCl)NC(=O)[C@H]([C@H](O)C(=O)O)NC1=O`: the results for the MIC against Aspergillus fumigatus, with Candida albicans [1] and in the data set on Cryptococcus neoformans were > 20 µg/mL, 1.25 µg/mL (≈ 1 µM) and 0.078 µg/mL (≈ 0.0625 µM), respectively. Besides, the ED50 in the data set on Candida albicans [3] turned out to be 6 mg/kg. Also, the Toxicity entry in the data set on Mus musculus [7] and with Mus musculus [8] was “Death” throughout.

For the compound `C/C=C1\NC(=O)[C@H]([C@H](C)O)NC(=O)[C@H](CCN)NC(=O)[C@H](CCCCN)NC(=O)[C@H](CC(=O)NCCCN(CC)CC)NC(=O)[C@@H](CCN)NC(=O)[C@@H](NC(=O)C[C@H](O)CCCCCCCCCCC)COC(=O)[C@H]([C@H](O)CCl)NC(=O)[C@H]([C@H](O)C(=O)O)NC1=O`, the MIC in the data set on Aspergillus fumigatus is > 20 µg/mL; in the data set with Candida albicans [1], 20 µg/mL (≈ 15.2 µM); against Cryptococcus neoformans, < 0.01 µg/mL. In addition, the Tail vein toxicity result in the data set with Mus musculus [2] is “Active”. In the data set with Candida albicans [3], the ED50 is < 4 mg/kg.

Regarding `C/C=C1\NC(=O)[C@H]([C@H](C)O)NC(=O)[C@H](CCN)NC(=O)[C@H](CCCCN)NC(=O)[C@H](CC(N)=O)NC(=O)[C@@H](CCN)NC(=O)[C@@H](NC(=O)C[C@H](O)CCCCCCCCCCC)COC(=O)[C@H]([C@H](O)CCl)NC(=O)[C@H]([C@H](O)C(=O)O)NC1=O` ({Tetradecanoyl(3R-OH)}-S[dDab]NK[Dab][aThr][Dhb][Asp(3S-OH)][Thr(4-Cl)]; ester 1-C), the MIC with Aspergillus fumigatus is 10 µg/mL (≈ 8.29 µM); in the data set with Candida albicans [1] it was 2.5 µg/mL (≈ 2.07 µM); against Cryptococcus neoformans, < 0.01 µg/mL. Further, in the data set on Mus musculus [2], the Tail vein toxicity entry was “Active”. The ED50 in the data set on Candida albicans [3] was < 0.8 mg/kg.
